The list is not random: actives were taken first. Their share in the collection is about 3.3%.
HTR1A agonist = 5-HT1a (human) receptor agonism; P08908; activation, % at 10 µM; AID 567; CHO 5-HT1a Ga15 NFAT-bla reporter, FRET ratio; 0% basal, 100% maximal reference agonist; 65,000 tested, 0.56% active;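 active = activation above the screen-wide mean activation plus 3 SD, cut at about 19% in these data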;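 also: 0% = DMSO wells and 100% = 5-CT at EC100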
Target sequence (P08908 whole entry, looked up): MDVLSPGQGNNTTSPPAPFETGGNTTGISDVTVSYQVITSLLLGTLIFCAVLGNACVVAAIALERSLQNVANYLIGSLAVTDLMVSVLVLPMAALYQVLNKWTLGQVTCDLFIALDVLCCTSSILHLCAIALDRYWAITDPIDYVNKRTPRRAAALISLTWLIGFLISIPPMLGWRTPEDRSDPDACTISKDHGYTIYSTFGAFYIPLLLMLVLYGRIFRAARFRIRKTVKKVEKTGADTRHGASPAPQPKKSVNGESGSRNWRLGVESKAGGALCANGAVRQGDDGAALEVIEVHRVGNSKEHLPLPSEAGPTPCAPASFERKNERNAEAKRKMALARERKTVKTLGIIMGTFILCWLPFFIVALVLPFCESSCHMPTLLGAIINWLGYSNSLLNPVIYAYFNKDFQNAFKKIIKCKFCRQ
5-HT1A blocker = blocks the human serotonin 5-HT1a receptor; 62,000 tested, 0.68% active; P08908; AID 612; CHO 5-HT1a Ga15 NFAT-bla reporter, antagonist mode; inhibition, % at 10 µM;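 active = inhibition above the mean of all tested compounds plus 3 SD, cut at about 43% in these data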;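 also: receptor stimulated by 5-CT agonist at 100 nM near EC80; beta-lactamase reporter measured by ratiometric fluorescence of a cleavable substrate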
HTR1E agonist = agonists of human 5-HT1E serotonin receptor; P28566; CHO 5-HT1E Ga15 NFAT-bla reporter, FRET; 0% DMSO wells, 100% control agonist wells; activation, % at 6 µM; 65,000 tested, 0.69% active;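 active = activation above a set limit, the screen-wide mean activation plus 3 SD, cut at about 8.5% in these data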;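 also: 100% = positive control agonist at 1 µM giving full maximal response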
HEK293 NFkB inh = lowers PMA/ionomycin-induced NF-kB signal in HEK293 cells | inhibition, % at 3 µM | 62,000 tested, 0.21% active | AID 465 | HEK-293 NF-kB luciferase reporter, luminescence;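 active = inhibition above the mean of all tested compounds plus 3 SD, cut at about 40% in these data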;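 also: 0% = stimulated DMSO wells and 100% = 10 µM reference inhibitor 5653914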
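Material: HEK-293 cells with stable firefly luciferase reporter driven by four HIV NF-kB elements / Also added: PMA plus ionomycin mix as NF-kB-activating stimulus / Compound dosing: 3 µM once, 0.30% DMSO / Times: 1 h pretreatment, 16 h stimulation, 37 °C / Signal: luminescence / Evaluation: per-plate % inhibition versus controls / Benchmarks: DMSO and 10 µM reference inhibitor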
5HT1E antag = antagonists of human 5-HT1E serotonin receptor; P28566; CHO 5-HT1E Ga15 NFAT-bla reporter, FRET, antagonist; inhibition, % at 6 µM; 65,000 tested, 0.99% active; AID 571;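 active = inhibition above a set limit, the mean inhibition across every tested compound plus 3 SD, cut at about 29% in these data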;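 also: signal is the 460 over 535 nm emission ratio of beta-lactamase substrate; 0% = agonist plus DMSO wells and 100% = wells without agonist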
Jurkat tox 60K = cytotoxicity toward Jurkat cells; Jurkat E6.1 viability, ATP luminescence, 48 h; inhibition, % at 4 µM; 56,000 tested, 1.2% active;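 active = inhibition above the mean inhibition of all tested compounds plus 3 SD, cut at about 28% in these data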
* = called active by the depositor; · = no result shown.

SMILES | HTR1A agonist | 5-HT1A blocker | HTR1E agonist | HEK293 NFkB inh | 5HT1E antag | Jurkat tox 60K
CCOC(=O)N1CCN(CC(=O)Nc2c(C(=O)OC)[nH]c3ccc(Cl)cc23)CC1 | 0 | 4 | -1 | 28 | 8 | 31*
O=C(Nc1sc2c(c1C(=O)O)CCC2)c1cccs1 | -1 | -8 | 0 | -8 | -12 | 6
COc1cccc(OC)c1OCCNCCO | 0 | 1 | 1 | 23 | 0 | 2
Cn1c(=O)c2c(nc(NCCCO)n2Cc2cccc(Br)c2)n(C)c1=O | -1 | -13 | -1 | 22 | 6 | 23
CCCC(=O)Nc1nnc(CC(=O)N2CCCC2)s1 | 8 | 0 | 0 | 11 | -6 | 4
O=C(Cn1ccc2ccccc2c1=O)NCCC(=O)NC1CCN(Cc2ccccc2)CC1 | 0 | -10 | 11* | 4 | 0 | -5
O=C(NC1CCCC1)C(c1cccs1)N(CC1CCCO1)C(=O)Cc1cccs1 (configuration not stated) | 0 | 44* | 0 | 6 | 3 | 9
N#CCSc1nc2sc3c(c2c(=O)n1C1CCCCC1)CCCC3 | 7 | · | 13* | · | 6 | ·
COc1ccc(CNC(=O)C2CCN(S(=O)(=O)c3cccc4cccnc34)CC2)cc1 | 0 | 2 | 0 | 13 | -12 | 3
O=C(CCCC(=O)N(CC(=O)NC1CCCC1)Cc1ccc2c(c1)OCO2)Nc1ccccn1 | -2 | 2 | -1 | 13 | 9 | 2
OC(COC1CCCCC1)CN1CCN(c2ccccc2)CC1 (configuration not stated) | 7 | 45* | 1 | -16 | 0 | 3
O=C(CN1C(=O)NC2(CCc3ccccc32)C1=O)Nc1cc(C(F)(F)F)ccc1N1CCOCC1 (configuration not stated) | -2 | -6 | 0 | 3 | -8 | -2
COc1ccc(OC)c(NS(=O)(=O)c2ccc(SC)cc2)c1 | -1 | 8 | 0 | 12 | 17 | 78*
Nc1nc(-c2ccccc2)cc(N2CCCCC2)n1 | 0 | 31 | 1 | 29 | 17 | 78*
Fc1cccc(-c2cc3nc4c(c(N5CCOCC5)n3n2)CCCC4)c1 | -2 | 21 | -1 | 15 | 30* | 1
CC1(C)CC(=O)C(C=Nc2ccc3cn[nH]c3c2)=C(O)C1 | -3 | 36 | 0 | 6 | 40* | -7
O=C(CCn1c(=O)oc2ccccc21)N1CCCCCC1 | -1 | -4 | 0 | -2 | 6 | -2
COc1ccccc1NC(=O)CSc1ncnc2c1oc1ccccc12 | 1 | -2 | 0 | 20 | 36* | -1
COc1ccccc1NC(=O)N1CCC(C(=O)c2ccc(F)cc2)CC1 | -2 | -4 | 1 | 11 | 3 | -2
O=C(CCNC(=O)Cn1ccc2ccccc2c1=O)NCCN1CCc2ccccc2C1 | 0 | 2 | 1 | 2 | -5 | -3
CS(=O)(=O)c1nc(-c2ccccc2)cc(C(F)(F)F)n1 | -9 | 110* | 3 | -4 | 64* | ·
CNc1nc2c(c(=O)n(C)c(=O)n2C)n1Cc1ccccc1 | -2 | 1 | 0 | 14 | 8 | 45*
O=C(O)CNS(=O)(=O)c1ccc(Br)s1 | -1 | -8 | -1 | 14 | 6 | 3
CCOc1ccc(C(C)=O)cc1CSc1nnc(-c2cccs2)n1CC1CCCO1 (configuration not stated) | 1 | 28 | 0 | 5 | 0 | -3
CC(C)(C)Nc1nc(NC(C)(C)C)nc(-n2ccnc2)n1 | 2 | 11 | 0 | 5 | 9 | 3
SMILES | HTR1A agonist | 5-HT1A blocker | HTR1E agonist | HEK293 NFkB inh | 5HT1E antag | Jurkat tox 60K
COc1ccc(C(c2nnnn2Cc2cccs2)N2CCN(c3ccc(F)cc3)CC2)cc1OC (configuration not stated) | 1 | 8 | 0 | 22 | 2 | 5
CCCCCCC(=O)N(O)C1CC(=O)N(Cc2ccccc2)C1=O (configuration not stated) | -7 | 30 | -1 | -4 | 30* | -5
Cc1cc(SCC#N)n2nc(C)c(-c3ccccc3)c2n1 | 0 | 2 | 0 | 12 | 57* | 8
O=C(O)c1ccc(COc2ccccc2Cl)cc1 | -2 | -2 | 0 | 1 | 5 | -3
O=C(CSc1ncc(-c2ccc(F)cc2)[nH]1)Nc1cccc(O)c1 | -1 | 5 | -1 | 19 | 0 | -3
C=CCN1C(=O)CSC1=Nc1cccc(O)c1 | -1 | 6 | -1 | 5 | -3 | ·
CCOc1ccc(NC(=O)c2ccc3c(c2)N(Cc2ccc(F)cc2)C(=O)CS3=O)cc1 (configuration not stated) | 0 | 1 | 0 | 4 | -2 | -13
COc1ccccc1N1CC(O)=C(c2nc3ccccc3c(=O)[nH]2)C1=N | 0 | 8 | 0 | 21 | -3 | -6
O=S(=O)(Nc1ccc2c(c1)OCCO2)c1cnc[nH]1 | -3 | -7 | 0 | 8 | 2 | 0
N#CC1=C(N)Oc2n[nH]c(-c3ccc(F)cc3)c2C1c1cccc(OC(=O)N2CCOCC2)c1 (configuration not stated) | 0 | 1 | 0 | 11 | -7 | ·
COc1ccc(OC)c(NS(=O)(=O)c2cccs2)c1 | -5 | 5 | 0 | 15 | 3 | 17
CC(=O)Nc1ccc(S(=O)(=O)N2CCSC2c2ccccc2)cc1 (configuration not stated) | -1 | -9 | 0 | 7 | 15 | -1
Cc1nn(-c2ccccc2)c(Cl)c1C1C(C#N)=C(N)Oc2n[nH]c(C)c21 (configuration not stated) | 2 | 11 | 0 | 44* | 10 | -2
CCC(C)c1ccc(NC(=O)C2CCCN(c3ncccn3)C2)cc1 (configuration not stated) | 0 | -4 | 0 | 8 | 0 | 61*
CCC1Oc2ccc(C)cc2N(CC(=O)NCc2cccc(OC)c2)C1=O (configuration not stated) | -2 | 26 | 0 | 8 | -5 | -1
CCOC(=O)C1CCCN(C(=O)c2cnn3c(C(F)F)cc(-c4ccc(C)cc4)nc23)C1 (configuration not stated) | 1 | 47* | 3 | 9 | -8 | 6
Cc1ccc(Oc2ccc(S(=O)(=O)N3CCOCC3)cc2C(N)=O)c(-n2nc3ccccc3n2)c1 | 2 | 18 | 0 | 28 | 39* | 87*
CCC(=O)N1CCN(c2ccccc2NC(=O)COc2cc(C)ccc2C(C)C)CC1 | 5 | 58* | -1 | 20 | 3 | 3
COc1ccccc1C1N(c2ccc(Cl)cc2)C(=O)C2CCCN21 (configuration not stated) | 0 | 3 | 15* | -28 | 7 | 5
CC(C)Cn1c(N)c(C(=O)COC(=O)c2ccc3c(c2)OCCO3)c(=O)n(C)c1=O | -2 | -7 | 0 | 24 | -8 | 3
CCOC(=O)C1CCCn2c1nc1sc3c(c1c2=O)CCCC3 (configuration not stated) | -3 | 0 | 0 | 9 | 1 | -3
O=C(c1cnn(-c2nc3ccccc3s2)c1)c1ccccc1O | 21* | -7 | 0 | 7 | 12 | -3
